Compound activity as filed in PubChem.
An excerpt weighted towards active compounds, which were near 2.3% of everything screened.
RORA act: activators of human nuclear receptor RORA | P35398 | CHO-K1 Gal4-RORA LBD luciferase reporter, luminescence; percent increase over mock-subtracted basal signal | activation, % at 10 µM | actives 1.5% (n = 65,000);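 active = activation above the mean of all tested compounds plus 3 SD, cut at about 49% in these data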;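 note: 0% = DMSO-treated RORA cells and 100% = added signal equal to DMSO minus mock-transfected cells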
Target sequence (P35398 whole entry, looked up, the tested form may be a part): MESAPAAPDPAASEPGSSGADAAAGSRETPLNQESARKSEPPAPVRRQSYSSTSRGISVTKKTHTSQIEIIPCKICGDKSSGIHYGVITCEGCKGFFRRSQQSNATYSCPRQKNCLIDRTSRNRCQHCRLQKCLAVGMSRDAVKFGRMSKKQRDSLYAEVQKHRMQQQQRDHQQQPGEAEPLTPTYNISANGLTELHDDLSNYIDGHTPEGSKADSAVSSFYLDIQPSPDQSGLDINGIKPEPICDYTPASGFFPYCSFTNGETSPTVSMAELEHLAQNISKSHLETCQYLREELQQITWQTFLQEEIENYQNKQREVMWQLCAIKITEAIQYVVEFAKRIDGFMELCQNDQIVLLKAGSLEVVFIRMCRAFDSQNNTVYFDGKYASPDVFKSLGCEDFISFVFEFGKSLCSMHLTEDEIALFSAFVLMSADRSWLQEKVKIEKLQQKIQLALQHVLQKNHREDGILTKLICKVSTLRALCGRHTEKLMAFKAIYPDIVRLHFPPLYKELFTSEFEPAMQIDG
JNK3 blocker: blocks human JNK3 kinase activity | purified JNK3 kinase activity, HTS | inhibition, % at 8 µM | actives 0.61% (n = 60,000) | AID 746; in the data active = inhibition above about 17%;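 note: 0% = DMSO and 100% = reference inhibitor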
SF-1 act: activates the human nuclear receptor SF-1; Q13285; CHO-K1 Gal4-SF-1 LBD luciferase reporter; % increase over DMSO SF-1-specific signal; activation, % at 10 µM; actives 1.9% (n = 65,000); AID 522;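 active = activation above the mean activation of all tested compounds plus 3 SD, cut at about 50% in these data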
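Assay system – CHO-K1 cells with Gal4–hSF-1 LBD chimera plus Gal4-driven luciferase · Quantity – 4,000 cells per well · Times – compound added 1 h post-seeding, 20 h exposure at 37 °C, 5% CO2 · Measured by – luciferase light emission · Benchmarks – DMSO and mock-transfected background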
MT1-MMP txn act: activates MT1-MMP transcription | HT1080 MT1-MMP promoter luciferase reporter, luminescence, overnight; active compounds read high | activation factor at 10 µM | actives 0.16% (n = 86,000);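 active = activation factor of at least 2 for MT1-MMP transcription at 10 µM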
* = called active by the depositor.

`OC(Cn1cccn1)c1ccccc1` (stereo not drawn) gave RORA act 9, JNK3 blocker -2, SF-1 act -18 and MT1-MMP txn act 0.9.
Cc1cc(N)n(-c2nc(-c3cccnc3)nc3ccccc23)n1 was read as RORA act 4, SF-1 act 27 and MT1-MMP txn act 1.
For CCN(CC)C(=O)c1sc2nc(-c3ccc(OC)cc3)cn2c1C the results were RORA act 98*, JNK3 blocker 2, SF-1 act 80* and MT1-MMP txn act 1.5.
Screening CC1CCCC(C)N1C(=O)c1cc(-c2ccc(Cl)c(Cl)c2)on1 (stereo not drawn) returned RORA act 76*, JNK3 blocker 3, SF-1 act 26 and MT1-MMP txn act 1.3.
`COc1cc(C(=O)NCc2cn3ccsc3n2)cc(OC)c1OC` gave RORA act -9, JNK3 blocker 24*, SF-1 act 3 and MT1-MMP txn act 1.3.
For COc1ccc(C(=O)NCc2cn3c(C)csc3n2)cc1OC the results were RORA act -2, JNK3 blocker 17*, SF-1 act 5 and MT1-MMP txn act 1.1.
Screening Cc1nnc(NC(=O)c2c(-c3ccccc3)noc2C)s1 returned MT1-MMP txn act 1.1.
For CCC1=C2CC[C@H]3C(=O)NC(=O)[C@H]3[C@H]2[C@@]2(C)C(=NCC(=O)OC)OC(=O)N2C1=O the results were MT1-MMP txn act 1.2.
O=C(Nc1ccncc1)C1CCCN(S(=O)(=O)c2cccc3cccnc23)C1 (stereo not drawn) was read as RORA act 57*, JNK3 blocker -14 and SF-1 act 36.
CC(C)(C)n1ncc2c(=O)n(CC(=O)Nc3ccc(Cl)cc3)cnc21 was read as RORA act -18, JNK3 blocker 5, SF-1 act -12 and MT1-MMP txn act 1.1.
`C1CCc2c(nc3nnnn3c2NC2CCCC2)C1` gave MT1-MMP txn act 1.
Screening Cn1c(-n2c(CCN3C(=O)c4ccccc4C3=O)nc3ccccc3c2=O)nc2ccccc21 returned RORA act 57*, JNK3 blocker 7, SF-1 act 16 and MT1-MMP txn act 1.4.
Screening Cc1c(C2Nc3ccccc3NC3=C2C(=O)CC(C)(C)C3)cnn1C (stereo not drawn) returned RORA act 9, JNK3 blocker -4, SF-1 act -6 and MT1-MMP txn act 1.3.
CCc1nnc(NC(=O)c2ccc(COc3ccc(C)cc3)o2)s1 was read as RORA act 14, JNK3 blocker 1, SF-1 act 52* and MT1-MMP txn act 1.2.
For CC(=O)Nc1ccc(Nc2nc(C)nc3c2oc2ccccc23)cc1 the results were RORA act -3, JNK3 blocker 0, SF-1 act 0 and MT1-MMP txn act 1.
`COc1ccc(-c2cc(-c3ccccc3O)[nH]n2)cc1` gave MT1-MMP txn act 2.5*.
COc1ccc(C2=CC(c3c(C)nn(-c4ccccc4)c3Cl)n3nnnc3N2)cc1OC (stereo not drawn) was read as RORA act -5, JNK3 blocker -6, SF-1 act -9 and MT1-MMP txn act 1.1.
For O=C(CCc1ccccc1)Nc1ccc(Cl)cn1 the results were RORA act 38, JNK3 blocker 4, SF-1 act 60* and MT1-MMP txn act 0.8.
CCn1cc(Br)c(C(=O)Nc2cccc(SC)c2)n1 was read as RORA act 48, JNK3 blocker 1, SF-1 act 50* and MT1-MMP txn act 1.6.
`CCOC(=O)c1sc(-c2ccc(OC)cc2)cc1N` gave RORA act 44, JNK3 blocker 1, SF-1 act 62* and MT1-MMP txn act 1.5.
Cn1c(C(=O)NCc2cccs2)cc2oc3ccccc3c21 was read as RORA act 60*, JNK3 blocker 6, SF-1 act 54* and MT1-MMP txn act 1.
Screening Cc1cc(C(=O)CSc2nc3ccccc3o2)c(C)n1C1CC1 returned RORA act 82*, JNK3 blocker 0, SF-1 act 61* and MT1-MMP txn act 1.4.
For CCOC(=O)c1cc2nc(-c3ccco3)cc(C(F)(F)F)n2n1 the results were MT1-MMP txn act 1.
`CCOC(=O)CSc1nc(-c2ccc3c(c2)OCO3)ccc1C#N` gave RORA act 7, JNK3 blocker -4, SF-1 act 64* and MT1-MMP txn act 1.7.
Screening COCCNC(=S)NC12CC3CC(CC(C3)C1)C2 returned MT1-MMP txn act 1.2.
Screening O=C(Nc1ccc2c(c1)oc1ccccc12)c1ccncc1 returned RORA act 14, JNK3 blocker -4, SF-1 act 1 and MT1-MMP txn act 1.4.
Screening CC(C)(C)c1ccc(OCc2nc(-c3ccccn3)no2)c(Br)c1 returned RORA act 67*, JNK3 blocker 1, SF-1 act 71* and MT1-MMP txn act 0.9.
For COc1ccccc1C1CC(c2cccs2)=Nc2ccccc2S1 (stereo not drawn) the results were MT1-MMP txn act 2.1*.
`Cc1ccc(C(=O)/C=C/Nc2ccccc2C(N)=O)o1` gave RORA act 34, JNK3 blocker -1, SF-1 act 63* and MT1-MMP txn act 0.9.
For O=C(Nc1ccc2oc(-c3ccccc3Cl)nc2c1)c1cncc(Br)c1 the results were RORA act 4, JNK3 blocker -10, SF-1 act 6 and MT1-MMP txn act 1.
c1cnc(N2CCN(c3ncnc4c3oc3ccccc34)CC2)nc1 was read as RORA act -10, JNK3 blocker -3, SF-1 act -13 and MT1-MMP txn act 0.9.
Screening COc1ccc2c(c1OC)C(=O)N(c1ccccn1)C2 returned RORA act 52*, JNK3 blocker -3, SF-1 act 69* and MT1-MMP txn act 1.2.
For CN(C)c1ccc(NC(=O)Nc2cccc(Cl)c2)cc1 the results were RORA act 3, JNK3 blocker -17, SF-1 act 64* and MT1-MMP txn act 1.4.
CCn1cnc2cc(NCc3ccc(C)cc3)ccc21 was read as RORA act 44, JNK3 blocker -2, SF-1 act 50* and MT1-MMP txn act 1.4.
`CCc1ccc(CNC(=O)CN2C(=O)COc3ccccc32)cc1` gave RORA act 2, JNK3 blocker -2, SF-1 act -17 and MT1-MMP txn act 1.2.
Screening Clc1cc(Cl)c(OCc2nc(-c3ccccn3)no2)cc1Cl returned RORA act 52*, JNK3 blocker 0, SF-1 act 34 and MT1-MMP txn act 1.4.
`Cn1c(C(C#N)C(=O)Cc2cccc3ccccc23)nc2ccccc21` (stereo not drawn) gave RORA act -22, SF-1 act -6 and MT1-MMP txn act 1.
`O=C(Nc1ccc2oc(-c3ccccc3Cl)nc2c1)c1ncn[nH]1` gave RORA act 62*, JNK3 blocker 1, SF-1 act 76* and MT1-MMP txn act 0.8.
For O=P1(c2ccccc2)C=Cn2c1cc1c2CCCC1 (stereo not drawn) the results were RORA act 15, JNK3 blocker 0, SF-1 act 13 and MT1-MMP txn act 1.
For COC(=O)c1ccc(C(NC(=O)OCc2ccccc2)/C(=C/[C@@H](C)C(=O)NCc2ccc(S(C)(=O)=O)cc2)C(F)(F)F)cc1 (stereo partly drawn) the results were MT1-MMP txn act 1.1.
For CCOc1ccccc1N1Cc2ccccc2C1 the results were MT1-MMP txn act 1.
